Measured values published in ChEMBL document CHEMBL1629709, “Inhibition of melanogenesis and oxidation by protocatechuic acid from Origanum vulgare (oregano)” (J Nat Prod, 2010).
In brackets after ≈: the same amount, converted by molar mass. Activity calls are given as the source filed them. No cut-off for these calls is given here.

How the values were obtained:
B16 [1] = assay: Cytotoxicity against mouse B16 cells up to 100 ug/ml after 72 hrs by MTT assay; format: cell-based; conditions: b16, 72 h
In short: (§1)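 B16 or Hs68 cells (1 × 10^4/well) seeded ≥24 h in DMEM with 10% FBS, then treated 72 h with 0, 5, 10, 20, 50, 100 µg/mL. MTT (0.5 mg/mL) for 4 h, formazan dissolved in DMSO, A570 read. Viability given as % of 0.1% DMSO vehicle culture; independent triplicates, mean ± SD.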

[2] = target: T1, Tyrosinase (Mus musculus) (UniProt P11344); assay: Inhibition of DOPA oxidase activity of tyrosinase in mouse B16 cells at 10 to 20 ug/ml after 72 hrs by colorimetry; format: cell-based
T1 sequence (whole entry): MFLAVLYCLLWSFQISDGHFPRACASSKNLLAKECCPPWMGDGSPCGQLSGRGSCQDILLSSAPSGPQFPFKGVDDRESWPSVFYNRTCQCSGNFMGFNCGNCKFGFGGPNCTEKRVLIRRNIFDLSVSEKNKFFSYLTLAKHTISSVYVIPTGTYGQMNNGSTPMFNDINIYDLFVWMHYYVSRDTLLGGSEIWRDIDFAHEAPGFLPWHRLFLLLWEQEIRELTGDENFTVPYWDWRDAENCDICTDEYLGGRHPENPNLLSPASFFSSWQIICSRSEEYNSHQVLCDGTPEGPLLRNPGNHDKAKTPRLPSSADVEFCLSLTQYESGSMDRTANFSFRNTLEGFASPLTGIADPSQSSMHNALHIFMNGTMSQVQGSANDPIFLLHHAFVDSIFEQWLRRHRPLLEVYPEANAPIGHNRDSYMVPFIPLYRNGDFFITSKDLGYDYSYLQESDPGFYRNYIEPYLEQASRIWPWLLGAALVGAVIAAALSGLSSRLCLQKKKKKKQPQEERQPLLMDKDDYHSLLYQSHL
In short: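 B16 cells (1 × 10^5 cells/mL) plated ≥24 h, then α-MSH (1 µM) alone or with 10 or 20 µg/mL agent for 72 h. Lysed in 50 mM sodium phosphate pH 6.8 with 1% Triton X-100 and freeze-thawed. Substrate of 6.3 mM MBTH, 1.1 mM DOPA, pH 7.1 buffer with 4% DMF added. 37 °C for 4 h, A508 read against α-MSH control; independent triplicates.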

[3] = target: T1, Tyrosinase (Mus musculus); assay: Inhibition of tyrosinase in mouse B16 cells at 10 to 20 ug/ml after 72 hrs by spectrophotometry; format: cell-based
In short: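 B16 cells (1 × 10^5 cells/mL) plated ≥24 h, then α-MSH (1 µM) alone or with 10 or 20 µg/mL agent for 72 h. Lysed in 50 mM sodium phosphate pH 6.8 with 1% Triton X-100 and freeze-thawed. 100 µL of 10 mM DOPA added, 37 °C for 4 h, DOPA oxidation read at A475 against α-MSH control; independent triplicates.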

Hs68 = assay: Cytotoxicity against human HS68 cells up to 100 ug/ml after 72 hrs by MTT assay; format: cell-based; conditions: hs68, 72 h; in short: as §1
[4] = system: Radical scavenging activity; assay: Antioxidant activity assessed as DPPH radical scavenging activity at 20 ug/ml after 30 mins; format: functional
In short: (§2)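 Sample (100 µL) added to 900 µL of 0.1 mM ethanolic DPPH and kept 30 min in the dark, then A517 read. Scavenging (%) = (1 − Asample/Acontrol) × 100. Control lacks test agent; ascorbic acid used as standard. EC50 estimated from the % inhibition versus concentration plot; mean ± SD, n = 3.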

[5] = system: Radical scavenging activity; assay: Antioxidant activity assessed as DPPH radical scavenging activity at 5 ug/ml after 30 mins; format: functional; in short: as §2
[6] = Antioxidant activity assessed as trolox equivalent of ABTS radical scavenging activity after 12 to 16 hrs; format: functional
In short: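 ABTS (7 mM) oxidized with 2.45 mM potassium persulfate (final) in the dark at room temperature for 12–16 h. Diluted with ethanol to A734 0.70 ± 0.02 at 30 °C. 0.1 mL sample added to 2.9 mL, 20 min at 30 °C, A734 read. TEAC reported as mg Trolox/g, from the concentration giving the same absorbance change as 1 mg Trolox.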

[7] = system: Radical scavenging activity; assay: Antioxidant activity assessed as DPPH radical scavenging activity at 100 ug/ml after 30 mins; format: functional; in short: as §2
[8] = system: Radical scavenging activity; assay: Antioxidant activity assessed as DPPH radical scavenging activity at 1 ug/ml after 30 mins; format: functional; in short: as §2
[9] = Antioxidant activity in mouse BNL-CL2 cells assessed as inhibition of H2O2-induced ROS production at 20 ug/ml by DCFHDA assay; format: functional; conditions: BNL CL.2, values are per cent of control
In short: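 BNLCL2 cells (1 × 10^5 cells/mL) exposed 24 h to 20 µg/mL agent. Detached, washed, loaded with 10 µM DCFH-DA in PBS for 30 min at 37 °C, then stimulated with 0.1 mM H2O2 for 30 min at 37 °C. DCF fluorescence read at ex 504/em 524 nm against H2O2-treated cells. Independent triplicates.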

[10] = system: Radical scavenging activity; assay: Antioxidant activity assessed as DPPH radical scavenging activity after 30 mins; format: functional; in short: as §2
[11] = system: Radical scavenging activity; assay: Antioxidant activity assessed as DPPH radical scavenging activity at 10 ug/ml after 30 mins; format: functional; in short: as §2
Liver [12] = assay: Antioxidant activity in mouse liver assessed as inhibition of Fe2+/ascorbate-induced lipid peroxidation up to 20 ug/ml by TBARS assay relative to control; format: functional, tissue-based
In short: (§3)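 Male ICR mice, 7 weeks, 30–35 g. Liver or brain homogenized 1:1 (w/v) in ice-cold 40 mM Tris-HCl pH 7.4 and spun at 3000g. Supernatant incubated with sample (20 or 100 µg/mL), 10 µM FeSO4 and 0.1 mM ascorbic acid, 37 °C for 1 h. TCA then TBA added, 80 °C for 20 min, A532 of MDA-TBA read with MDA standard; % inhibition versus control.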

B16 [13] = assay: Effect on nuclear morphology of mouse B16 cells at 20 ug/ml after 72 hrs by Hoechst 33342 staining in presence of alpha-MSH; format: ADME, cell-based; conditions: b16, 72 h
In short: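 B16 cells (1 × 10^5 cells/mL) given α-MSH (1 µM) alone or with 20 µg/mL compound for 72 h. Fixed in 4% paraformaldehyde, nuclei stained with 0.1 µg/mL Hoechst 33342, and viewed by inverted fluorescence microscopy (200×).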

Brain = assay: Antioxidant activity in mouse brain assessed as Fe2+/ascorbate-induced lipid peroxidation up to 100 ug/ml by TBARS assay relative to control
B16 [14] = assay: Antimelanogenic activity in mouse B16 cells assessed as decrease in tyrosinase expression at 20 ug/ml after 72 hrs by Western blotting; format: functional, cell-based
In short: (§4)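 B16 cells (1 × 10^5 cells/mL) given α-MSH (1 µM) alone as control or α-MSH plus 20 µg/mL compound, 72 h. Lysis at 4 °C for 20 min in Tris-HCl pH 7.5 buffer with 1% Triton X-100, EGTA, NaCl and PMSF. 40 µg protein run on 12.5% SDS-PAGE and transferred to nitrocellulose. Blocked in 5% skim milk. Probed with target and β-actin antibodies, HRP secondary, ECL detection.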

B16 [15] = assay: Antimelanogenic activity in mouse B16 cells assessed as inhibition of alpha-MSH-induced melanin formation after 72 hrs by spectrophotometry; format: functional, cell-based
In short: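 B16 cells (1 × 10^5 cells/mL) grown 24 h, then α-MSH (1 µM) plus 10 or 20 µg/mL compound in phenol red-free DMEM for 72 h. Melanin released into the medium read at OD 405 nm and expressed as % of 0.1% DMSO vehicle control. Independent triplicate experiments, mean ± SD.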

B16 [16] = assay: Antimelanogenic activity in mouse B16 cells assessed as decrease in MITF expression at 20 ug/ml after 72 hrs by flow cytometry assay; format: functional; conditions: B16, 72 h
In short: (§5)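 B16 cells (1 × 10^5 cells/mL) given α-MSH (1 µM) alone or with 20 µg/mL compound for 72 h. Mouse primary antibodies (1:300) 45 min at 4 °C, FITC anti-mouse IgG (1:500) 30 min at 4 °C. Read by flow cytometry against a normal mouse IgG1 isotype control; n = 3.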

B16 [17] = assay: Antimelanogenic activity in mouse B16 cells assessed as decrease in MCIR expression at 20 ug/ml after 72 hrs by flow cytometry assay; format: functional; conditions: B16, 72 h; in short: as §5
B16 [18] = assay: Antimelanogenic activity in mouse B16 cells assessed as decrease in TRP1 expression at 20 ug/ml after 72 hrs by Western blotting; format: functional, cell-based; in short: as §4
[19] = Antioxidant activity assessed as reducing capacity of the compound up to 100 ug/ml after 20 mins; format: functional
In short: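 Sample (0.2 mL; 0, 1, 5, 10, 20, 100 µg/mL) mixed with sodium phosphate buffer pH 6.6 and 1% potassium ferricyanide, 50 °C for 20 min. 10% TCA added, centrifuged at 10000g for 10 min. Upper layer mixed with water and 0.1% FeCl3. A700 taken directly as reducing power; ascorbic acid standard; mean ± SD, n = 3.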

B16 [20] = assay: Antimelanogenic activity in mouse B16 cells assessed as decrease in TRP2 expression at 20 ug/ml after 72 hrs by flow cytometry assay; format: functional; conditions: B16, 72 h; in short: as §5
B16 [21] = assay: Antimelanogenic activity in mouse B16 cells assessed as decrease in TRP1 expression at 20 ug/ml after 72 hrs by flow cytometry assay; format: functional; conditions: B16, 72 h; in short: as §5
[22] = Antioxidant activity assessed as ferrous ion chelating effect after 10 mins; format: functional
In short: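 Ferrozine method. 10 µL sample with 20 µL of 2 mM FeCl2 for 5 min, then 40 µL of 5 mM ferrozine added and volume brought to 1 mL with water. Shaken and held 10 min at room temperature, A562 read. EDTA as positive control. Chelation (%) = (1 − Asample/Acontrol) × 100.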

Liver [23] = assay: Antioxidant activity in mouse liver assessed as inhibition of Fe2+/ascorbate-induced lipid peroxidation up to 100 ug/ml by TBARS assay relative to control; format: functional, tissue-based; in short: as §3
B16 [24] = assay: Antimelanogenic activity in mouse B16 cells assessed as decrease in MITF expression at 20 ug/ml after 72 hrs by Western blotting; format: functional, cell-based; in short: as §4
B16 [25] = assay: Antimelanogenic activity in mouse B16 cells assessed as decrease in TRP2 expression at 20 ug/ml after 72 hrs by Western blotting; format: functional, cell-based; in short: as §4
B16 [26] = assay: Antimelanogenic activity in mouse B16 cells assessed as decrease in MC1R expression at 20 ug/ml after 72 hrs by Western blotting; format: functional, cell-based; in short: as §4
B16 [27] = assay: Antimelanogenic activity in mouse B16 cells assessed as decrease in tyrosinase expression at 20 ug/ml after 72 hrs by flow cytometry assay; format: functional; conditions: B16, 72 h; in short: as §5
[28] = Antioxidant activity assessed as inhibition of Fe2+/ascorbate-induced lipid peroxidation by TBA assay; format: functional
In short: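 Commercial liposomes (225–250 nm) with 10 mM FeSO4 and 10 mM ascorbic acid (11 µL each) plus compound in 50 mM sodium phosphate buffer pH 7.4, 2.5 mL final volume, 37 °C for 1 h. Stopped with TBA/TCA and EDTA, then heated at 100 °C for 20 min. Centrifuged and MDA adduct read at A532. Four replicates; inhibition (%) = (1 − Asample/Acontrol) × 100.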

Question: For OC[C@H]1O[C@@H](Oc2ccc(O)cc2)[C@H](O)[C@@H](O)[C@@H]1O [ARBUTIN], which Activity (B16 [1]) is on record?
Answer: Toxic

Question: What about the inhibition [2] of the same compound?
Answer: 30.9%

Question: What about the inhibition [3] of the same compound?
Answer: 33.1%

Question: And the Activity (Hs68)?
Answer: Toxic

Question: Which results are given for O=C1O[C@H]([C@@H](O)CO)C(O)=C1O [ASCORBIC ACID]?
Answer: Activity [4]: 81.4%; Activity [5]: 62.5%; Activity (B16 [1]): Toxic; EC50 [6]: 4.9 µg/mL; Activity [7]: 87.6%; inhibition [2]: 41.7%; Activity [8]: 0%; inhibition [3]: 29.8%; Activity (Hs68): Toxic; response, % of control at 20 µg/mL [9]: 102%; EC50 [10]: 4.2 µg/mL (≈ 23.8 µM); Activity [11]: 71.3%

Question: Which results are given for O=C(O)c1ccc(O)c(O)c1 [PROTOCATECHUIC ACID]?
Answer: Activity [4]: 74.6%; Activity (Liver [12]): Dose-dependent effect; Activity [5]: 68.4%; Activity (B16 [1]): Non-toxic; Activity (B16 [13]): Non-toxic; MDA-TBA level relative to control (Brain): 14.9%; EC50 [6]: 4 µg/mL; inhibition (B16 [14]): Active; inhibition (B16 [15]): Dose-dependent effect; Activity [7]: 82.7%; inhibition at 20 µg/mL (B16 [16]): 46.6%; inhibition at 20 µg/mL (B16 [17]): 21.1%; inhibition [2]: 57.4%; inhibition (B16 [18]): Active; Activity [19]: inactive; Activity [8]: 43%; inhibition at 20 µg/mL (B16 [20]): 29.3%; inhibition at 20 µg/mL (B16 [21]): 54.6%; Activity [22]: inactive; inhibition [3]: 22.2%; Activity (Liver [23]): Dose-dependent effect; inhibition (B16 [24]): Active; Activity (Hs68): Non-toxic; response, % of control at 20 µg/mL [9]: 85.1%; inhibition (B16 [25]): Active; inhibition (B16 [26]): Active; inhibition at 20 µg/mL (B16 [27]): 34.8%; EC50 [10]: 2.1 µg/mL (≈ 13.6 µM); Activity [11]: 70.4%; inhibition [28]: Dose-dependent effect

Question: For Cc1c(C)c2c(c(C)c1O)CCC(C)(C(=O)O)O2 (configuration not stated) [TROLOX], which response, % of control at 20 µg/mL [9] is on record?
Answer: 81.2%
